According to ChEMBL document CHEMBL1131456, “Synthesis, pharmacological characterization, and quantitative structure-activity relationship analyses of 3,7,9,9-tetraalkylbispidines: derivatives with specific bradycardic activity” (J Med Chem, 1998):

Columns and labels:
Cavia porcellus [1] = organism: Cavia porcellus; test: In vitro activity in guinea pig atria was measured as rate of spontaneously beating right atrium (SR) which reflects the activity of the sinus node; format: functional; conditions: Cardiac atrium
Summary of the method: (§1)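 Isolated guinea pig atria in oxygenated buffer at 35 °C. Right atria beat spontaneously; left atria were paced at 2 Hz with 1 ms rectangular pulses and isometric contractions were recorded. Cumulative concentration–response curves were run with up to five concentrations. EC75/EC125 is the concentration giving a 25% decrease/increase from the predrug value, reported as the geometric mean of individual ECs.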

Cavia porcellus [2] = organism: Cavia porcellus; test: In vitro activity in guinea pig atria as the functional refractory period (FRP), which is the shortest interval between a double stimulus causing a double contraction.; summary of the method: as §1
Cavia porcellus [3] = organism: Cavia porcellus; test: Score value indicates selectivity versus the decrease in force of contraction; format: functional
Rattus norvegicus [4] = organism: Rattus norvegicus; test: Selectivity quotient (DAP125/HR75)
Cavia porcellus [5] = organism: Cavia porcellus; test: Selectivity quotient (FRP125/SR75); format: functional
Summary of the method: (§2)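 Atrial selectivity quotients were calculated from the guinea pig atrial EC values as F75/SR75 and FRP125/SR75.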

Cavia porcellus [6] = organism: Cavia porcellus; test: Score point for the selectivity versus additional effect FRP.; format: functional
Rattus norvegicus [7] = organism: Rattus norvegicus; test: Score value indicates desire effect on heart rate; format: functional
Rattus norvegicus [8] = test: In vivo activity in anesthetized rat was measured as heart rate which provides information on in vivo bradycardic activity; format: functional
Summary of the method: (§3)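 Male Wistar rats (280–360 g) under urethane (1.25 g/kg ip), intubated and breathing spontaneously. Femoral arterial pressure was recorded with needle-electrode ECG, analysed every 30 s. Compound was given by continuous femoral-vein infusion at 0.1 mL/min, with concentration raised tenfold every 10 min (3 doses). ED75/ED125 is the dose giving a 25% decrease/increase from the predrug value, reported as the geometric mean of individual EDs.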

Rattus norvegicus [9] = organism: Rattus norvegicus; test: Selectivity quotient (R&T125/HR75)
Cavia porcellus [10] = organism: Cavia porcellus; test: Sum of the scores of decrease of the sinus rate and selectivity versus the decrease in force of contraction; format: functional
Rattus norvegicus [11] = organism: Rattus norvegicus; test: Total score (SS)
[12] = Partition coefficient (logP); format: physicochemical; conditions: octanol/water; read-out: logP
Summary of the method: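 Lipophilicity was measured by reversed-phase HPLC. Mobile phase was methanol/0.005 M phosphate buffer pH 4 (60/40) with 0.1% SDS and 0.1 M NaClO4, at 23.0 ± 0.5 °C, with UV detection at 205 nm.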

Rattus norvegicus [13] = test: In vivo activity in anesthetized rat was measured as the R alpha T-interval of the rat ECG which reflects the time from ventricular excitation to recovery; format: functional, Cardiac ventricle; summary of the method: as §3
[14] = Selectivity quotient (F75/SR75); # means very high (estimated); format: functional
Summary of the method: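 Isolated atria in oxygenated buffer at 35 °C. Spontaneously beating right atria gave sinus rate; left atria paced at 2 Hz with 1 ms rectangular pulses gave isometric force of contraction. Cumulative concentration-response curves used up to five concentrations. EC75 (25% decrease from predrug value) was taken as the geometric mean of individual values. Quotient is F75/SR75.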

Cavia porcellus [15] = organism: Cavia porcellus; test: Score value indicates decrease of the sinus rate; format: functional
Rattus norvegicus [16] = organism: Rattus norvegicus; test: Score value indicates selectivity against the undesired effect on diastolic blood pressure; format: functional, Artery
Rattus norvegicus [17] = organism: Rattus norvegicus; test: Score point for the selectivity versus additional effect R&T interval.; format: functional
Cavia porcellus [18] = organism: Cavia porcellus; test: Selectivity quotient (F75/SR75); format: functional; summary of the method: as §2
Cavia porcellus [19] = organism: Cavia porcellus; test: In vitro activity in guinea pig atria was measured as the peak force of contraction (F) of a stimulated left atrium; format: functional; conditions: Cardiac atrium; summary of the method: as §1
[20] = Selectivity quotient (DAP125/HR75); # means very high (estimated); format: functional
Summary of the method: (§4)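 Male Wistar rats (280–360 g), urethane-anesthetized (1.25 g/kg ip), breathing spontaneously. Femoral artery pressure gave diastolic pressure; subcutaneous needle ECG gave heart rate and RαT interval (R onset to T apex), analyzed every 30 s. Femoral vein infusion at 0.1 mL/min, concentration raised tenfold every 10 min (3 doses). ED75/ED125 (25% change from predrug) were geometric means; quotients DAP125/HR75 and RαT125/HR75.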

Rattus norvegicus [21] = test: In vivo activity in anesthetized rat was measured as the diastolic arterial pressure which provides information on the peripheral resistance of the cardiovascular system and selectivity regarding bradycardia; format: functional, Artery; summary of the method: as §3
[22] = Selectivity quotient (R&T125/HR75); # # means very low (estimated); format: functional; summary of the method: as §4
[23] = Selectivity quotient (FRP125/SR75); # # means very low (estimated); format: functional

Row | logP [12] | Compound | EC75 (Cavia porcellus [1]) | EC125 (Cavia porcellus [2]) | Score (Cavia porcellus [3]) | Selectivity quotient (Rattus norvegicus [4]) | Selectivity quotient (Cavia porcellus [5]) | Score (Cavia porcellus [6]) | Score (Rattus norvegicus [7]) | ED75 (Rattus norvegicus [8]) | Selectivity quotient (Rattus norvegicus [9]) | Score (Cavia porcellus [10]) | total score (SS) (Rattus norvegicus [11]) | ED125 (Rattus norvegicus [13]) | Score (Cavia porcellus [15]) | Score (Rattus norvegicus [16]) | Score (Rattus norvegicus [17]) | Selectivity quotient (Cavia porcellus [18]) | EC75 (Cavia porcellus [19]) | ED125 (Rattus norvegicus [21]) | further results
1 | 4.19 | C1CCC2(C1)C1CN(CC3CC3)CC2CN(CC2CC2)C1 [TEDISAMIL] | 1.3 µM | 0.76 µM | 0 |  | 0.56 | 3 | 5 | 5.3 µM/kg | 0.47 | 5 | 5 | 2.5 µM/kg | 5 | 0 | 4 | 37.6 | 49 µM |  | Selectivity quotient [20]: #
2 | 3.7 | CCCCN1CC2CN(CC(C)C)CC(C1)C2(C)C | 3.07 µM | 0.82 µM | 0 | >7 | 0.27 | 4 | 5 | 5.7 µM/kg | 0.13 | 4 | 4 | 0.73 µM/kg | 4 | -1 | 5 |  |  | >41 µM/kg | Selectivity quotient [14]: #
3 | 3.85 | CCCN1CC2CN(CCC)CC(C1)C2(CC)CC | 3.53 µM | 1.52 µM | 0 | 0.8 | 0.43 | 4 | 4 | 12 µM/kg | 0.18 | 3 | 1 | 2.1 µM/kg | 3 | -3 | 5 |  |  | 10 µM/kg | Selectivity quotient [14]: #
4 | 6.65 | CCC1(C)C2CN(CC3CCCCC3)CC1CN(CC1CCCCC1)C2 (configuration not stated) | 6.2 µM | 0.68 µM | -6 |  | 0.11 | 5 | 4 |  | 0.5 | -3 | 4 | 5.5 µM/kg | 3 | 0 | 3 | 0.76 | 4.69 µM |  | Selectivity quotient [20]: #
5 | 4.98 | CCCCN1CC2CN(CC3CCCCC3)CC(C1)C2(C)C | 0.88 µM | 0.48 µM | -1 | >7 | 0.55 | 3 | 5 | 5.7 µM/kg | 0.17 | 5 | 4 | 0.96 µM/kg | 6 | -1 | 5 | 18.5 | 16.3 µM | >41 µM/kg | 
6 | 8.26 | CCCCCCN1CC2CN(CCCCCC)CC(C1)C2(CC)CCCC (configuration not stated) | 0.6 µM | 1.27 µM | -4 | 1 | 2.12 | 2 | 0 |  |  | 2 | -3 | 4 µM/kg | 6 | -3 | 6 | 2.32 | 1.39 µM |  | Selectivity quotient [22]: very low
7 | 4.37 | CCCCN1CC2CN(CCCC)CC(C1)C2(C)CC (configuration not stated) | 3.21 µM | 0.54 µM | -6 | 0.12 | 0.17 | 5 | 6 | 4.6 µM/kg | 0.13 | -2 | 1 | 0.61 µM/kg | 4 | -5 | 5 | 0.47 | 1.52 µM | 0.57 µM/kg | 
8 | 4.51 | CCCC1(CCC)C2CN(C(C)C)CC1CN(C(C)C)C2 | 2.18 µM | 0.8 µM | -1 | 1.72 | 0.37 | 4 | 5 | 6.4 µM/kg | 0.28 | 4 | 2 | 1.8 µM/kg | 5 | -3 | 4 | 18.2 | 39.6 µM | 11 µM/kg | 
9 | 3.13 | C=CCCN1CC2CN(CCC=C)CC(C1)C2(C)C | 1.21 µM | 1.87 µM | 0 | >6 | 1.54 | 3 | 5 | 7.1 µM/kg | 0.13 | 5 | 4 | 0.94 µM/kg | 5 | -1 | 5 | >177 | > 215 µM | >46 µM/kg | 
10 | 7.03 | CCCCN1CC2CN(CCCC)CC(C1)C2(CCCC)CCCC | 1.91 µM | 1.01 µM | -5 | 0.58 | 0.53 | 3 | 4 | 8.7 µM/kg | 0.37 | 0 | 1 | 3.2 µM/kg | 5 | -3 | 4 | 1.12 | 2.14 µM | 5.1 µM/kg | 

Row | Compound | logP [12] | EC75 (Cavia porcellus [1]) | EC125 (Cavia porcellus [2]) | Score (Cavia porcellus [3]) | Selectivity quotient (Rattus norvegicus [4]) | Selectivity quotient (Cavia porcellus [5]) | Score (Cavia porcellus [6]) | Score (Rattus norvegicus [7]) | ED75 (Rattus norvegicus [8]) | Selectivity quotient (Rattus norvegicus [9]) | Score (Cavia porcellus [10]) | total score (SS) (Rattus norvegicus [11]) | ED125 (Rattus norvegicus [13]) | Score (Cavia porcellus [15]) | Score (Rattus norvegicus [16]) | Score (Rattus norvegicus [17]) | Selectivity quotient (Cavia porcellus [18]) | EC75 (Cavia porcellus [19]) | ED125 (Rattus norvegicus [21]) | further results
11 | CC(C)N1CC2CN(C(C)C)CC(C1)C2(C)C | 2.48 | 10.9 µM | 111 µM | -2 | 1 | 10.2 | 0 | 1 | 52 µM/kg | 0.35 | 0 | -2 | 18 µM/kg | 2 | -3 | 4 |  |  |  | Selectivity quotient [14]: #
12 | CCCCCCN1CC2CC(CN(C)C2)C1 | 3.18 |  | 1.4 µM | -5 | 1 |  | 6 | 1 | 46 µM/kg | 0.18 | -5 | -2 | 8.4 µM/kg | 0 | -3 | 5 | 1 | 83.8 µM |  | Selectivity quotient [23]: very low
